Measured values from ChEMBL document CHEMBL1123566, “Synthesis and cardiac electrophysiological activity of 2- and 3-[(substituted phenyl)alkyl]quinuclidines. Structure-activity relationships” (1987).
“And” between values parts separate entries of the source, which are not always exact repeats. Equal values may be shown once.

What was measured:
Canis familiaris [1] = experiment: Conduction time was determined by intraduodenal administration of two dosages of 10 mg/kg of compound in anesthetized dogs. Value was reported for experiment 1; assay type: functional, Canis lupus familiaris
In short: (§1)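 Anesthetized dogs given the compound intraduodenally, generally as two doses with the second a cumulative total (low/high). FRP and CT measured at 15, 30 and 45 min after dosing. HR and BP taken during nonpacing intervals. Values are percent change from control per animal. Activity criterion is FRP or CT prolonged ≥12%. Vehicle: 5% dextrose in water/tragacanth.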

Canis familiaris [2] = experiment: Conduction time was determined by intraduodenal administration of two dosages of 10 mg/kg (high dose) of compound in anesthetized dogs. Value was reported for experiment 3; assay type: functional, Canis lupus familiaris; in short: as §1
Canis familiaris [3] = experiment: Conduction time was determined by intraduodenal administration of two dosages of 3 mg/kg (high dose) of compound in anesthetized dogs. Value was reported for experiment 2; assay type: functional, Canis lupus familiaris; in short: as §1
Canis familiaris [4] = experiment: Conduction time was determined by intraduodenal administration of two dosages of 3 mg/kg (low dose) of compound in anesthetized dogs. Value was reported for experiment 1; assay type: functional, Canis lupus familiaris
In short: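 Anesthetized dogs; compound given intraduodenally, generally as two doses, the second a cumulative (high) dose. LV functional refractory period and conduction time measured 15, 30 and 45 min after dosing; heart rate and blood pressure measured during nonpacing intervals. Values are % change from control, given per individual animal. Active if FRP or CT prolonged by ≥12%.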

Canis familiaris [5] = experiment: Heart rate was determined by intraduodenal administration of two dosages of 3 mg/kg of (high dose) compound in anesthetized dogs. Value was reported for experiment 2; assay type: functional, Canis lupus familiaris; in short: as §1
Canis familiaris [6] = experiment: Heart rate was determined by intraduodenal administration of two dosages of 3 mg/kg of (high dose) compound in anesthetized dogs. Value was reported for experiment 3; assay type: functional, Canis lupus familiaris; in short: as §1
Canis familiaris [7] = experiment: Heart rate was determined by intraduodenal administration of two dosages of 1 mg/kg of (low dose) compound in anesthetized dogs. Value was reported for experiment 3; assay type: functional, Canis lupus familiaris; in short: as §1
Canis familiaris [8] = experiment: Left ventricular refractory period was determined by intraduodenal administration of two dosages of 3 mg/kg of (high dose) compound in anesthetized dogs. Value was reported for experiment 3; assay type: functional, Canis lupus familiaris, Cardiac ventricle
In short: (§2)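 Anesthetized dogs, usually given two intraduodenal doses, with the second dose cumulative (low/high). Left ventricular FRP and CT were determined at 15, 30 and 45 min after dosing. HR and BP were measured during nonpacing intervals. Values are % change from control at low/high dose, for individual animals. The vehicle-stability set used 5% dextrose in water/tragacanth (n = 8).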

Canis familiaris [9] = experiment: Mean arterial blood pressure was determined by intraduodenal administration of two dosages of 1 mg/kg of (low dose) compound in anesthetized dogs. Value was reported for experiment 3; assay type: functional, Canis lupus familiaris; in short: as §2
Canis familiaris [10] = experiment: Mean arterial blood pressure was determined by intraduodenal administration of two dosages of 3 mg/kg of (high dose) compound in anesthetized dogs. Value was reported for experiment 2; assay type: functional, Canis lupus familiaris; in short: as §2
Canis familiaris [11] = species: Canis familiaris; experiment: In vitro electrophysiological evaluation in canine cardiac ventricular muscle reported as % change for the functional refractory period (FRP) concentration range of 0.1-10 uM; parameters: species or system Canis lupus familiaris, Muscle tissue
In short: (§3)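 Canine right ventricular/papillary muscle strips in oxygenated Tyrode's, extracellular extra-stimulus conduction-interval method. FRP and CT are read from conduction-interval curves before and during rising concentrations. Compound is a 10 mM aqueous stock diluted into Tyrode's. Each strip is used once as its own control. Readouts are percent change from control at 10 μM, plus the maximum change with its concentration.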

Canis familiaris [12] = species: Canis familiaris; experiment: In vitro electrophysiological evaluation in canine cardiac ventricular muscle reported as maximum % change for conduction time(CT) at 0.1-10 uM concentration range; Minimal (<IO%increase or a decrease in CT); assay type: functional, Canis lupus familiaris, Muscle tissue; in short: as §3
Canis familiaris [13] = species: Canis familiaris; experiment: (§4) In vitro electrophysiological evaluation in canine cardiac ventricular muscle reported as % change for the functional refractory period (FRP) concentration range of 0.1-100 uM; parameters: species or system Canis lupus familiaris, Muscle tissue
In short: (§5)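 Canine right ventricle and papillary muscle strips in oxygenated Tyrode's solution, fitted with stimulating and recording electrodes. The extra-stimulus conduction-interval method was adapted for in vitro use. FRP and CT were read from a conduction-interval curve before and after various compound concentrations, and expressed as percent change from control. Compounds were taken from 10 mM deionized-water stock into Tyrode's. Each strip was used once as its own control.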

Canis familiaris [14] = species: Canis familiaris; experiment: In vitro electrophysiological evaluation in canine cardiac Purkinje fibres reported as percent change Vmax concentration range of 0.1-100 uM; Minimal (<IO%increase or a decrease in CT); assay type: functional; conditions: Canis lupus familiaris; Purkinje fiber
In short: (§6)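 Canine cardiac Purkinje fibres, intracellular microelectrode recording, paced at a basic cycle length of 1 s. APD95 and Vmax read simultaneously. Compound: 10 mM stock in deionized water, diluted into Tyrode's solution, tested over the stated concentration range. Each fibre used once as its own control. Result is % change from control, given at 10 µM or as the maximum with its concentration. M = <10% decrease or an increase in Vmax.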

Canis familiaris [15] = species: Canis familiaris; experiment: In vitro electrophysiological evaluation in canine cardiac Purkinje fibres reported as percent change Vmax concentration range of 0.1-10 uM; assay type: functional; conditions: Canis lupus familiaris; Purkinje fiber
In short: (§7)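 Canine cardiac Purkinje fibers, intracellular recording, paced at a basic cycle length of 1 s. APD95 and Vmax are recorded together across cumulative concentrations. Compound is a 10 mM aqueous stock diluted into Tyrode's solution. Each fiber is used once as its own control. Readouts are percent change from control at 10 μM, and the maximum change with the concentration where it occurred.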

Canis familiaris [16] = species: Canis familiaris; experiment: In vitro electrophysiological evaluation in canine cardiac Purkinje fibres reported as percent change Vmax concentration range of 1-100 uM; assay type: functional; conditions: Canis lupus familiaris; Purkinje fiber; in short: as §7
Canis familiaris [17] = species: Canis familiaris; experiment: In vitro electrophysiological evaluation in canine cardiac ventricular muscle reported as % change for conduction time(CT) at 0.1-10 uM concentration range; Minimal (<IO%increase or a decrease in CT); assay type: functional, Canis lupus familiaris, Muscle tissue; in short: as §3
Canis familiaris [18] = species: Canis familiaris; experiment: In vitro electrophysiological evaluation in canine cardiac ventricular muscle reported as maximum % change for conduction time(CT) at 0.1-100 uM concentration range; Minimal (<IO%increase or a decrease in CT); assay type: functional, Canis lupus familiaris, Muscle tissue; in short: as §5
Canis familiaris [19] = species: Canis familiaris; experiment: as §4; parameters: species or system Canis lupus familiaris, Muscle tissue; in short: as §3; remark: listed apart in the source
Canis familiaris [20] = species: Canis familiaris; experiment: In vitro electrophysiological evaluation in canine cardiac Purkinje fibres reported as maximum percent change Vmax concentration range of 0.1-10 uM; assay type: functional; conditions: Canis lupus familiaris; Purkinje fiber; in short: as §7
Canis familiaris [21] = species: Canis familiaris; experiment: In vitro electrophysiological activity in canine cardiac Purkinje fibres given as maximum % change for action potential duration at 0.1-100 uM concentration; assay type: functional, Canis lupus familiaris, Purkinje fiber
In short: (§8)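 Canine cardiac Purkinje fibres, intracellular recording at 1 s basic cycle length, over cumulative concentration ranges. Compound 10 mM stock in deionized water diluted into Tyrode's. Each fibre used once as its own control. Value is the maximum % change from control in APD at 95% repolarization, with the concentration where it occurred; both values given if a biphasic response (>20% reversal) occurred.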

Canis familiaris [22] = species: Canis familiaris; experiment: In vitro electrophysiological activity in canine cardiac Purkinje fibres given as maximum % change for action potential duration at 0.1-10 uM concentration; assay type: functional, Canis lupus familiaris, Purkinje fiber; in short: as §8
Canis familiaris [23] = species: Canis familiaris; experiment: In vitro electrophysiological evaluation in canine cardiac Purkinje fibres reported as % change for action potential duration at 0.1-10 uM concentration range; assay type: functional, Canis lupus familiaris, Purkinje fiber; in short: as §6
Canis familiaris [24] = species: Canis familiaris; experiment: In vitro electrophysiological evaluation in canine cardiac Purkinje fibres reported as % change for action potential duration at 1-100 uM concentration range; assay type: functional, Canis lupus familiaris, Purkinje fiber; in short: as §7
Canis familiaris [25] = species: Canis familiaris; experiment: In vitro electrophysiological evaluation in canine cardiac Purkinje fibres reported as maximum percent change Vmax concentration range of 0.01-100 uM; […]; assay type: functional; conditions: Canis lupus familiaris; Purkinje fiber; in short: as §7
Canis familiaris [26] = species: Canis familiaris; experiment: In vitro electrophysiological evaluation in canine cardiac Purkinje fibres reported as % change for action potential duration at 0.01-100 uM concentration range; assay type: functional, Canis lupus familiaris, Purkinje fiber; in short: as §7

Q: `CCCCCCC[N+](CC)(CC)CCCCc1ccc(Cl)cc1.O=P([O-])(O)O` [CLOFILIUM PHOSPHATE] was tested. Which CT (Canis familiaris [1]) did it give?
A: Its CT is -7%.

Q: What about the CT (Canis familiaris [2]) of the same compound?
A: The CT was -11%.

Q: What about the CT (Canis familiaris [3]) of the same compound?
A: Its CT is -7%.

Q: What about the CT (Canis familiaris [4]) of the same compound?
A: Its CT is -4%.

Q: What about the HR (Canis familiaris [5]) of the same compound?
A: The HR was -6%.

Q: And the HR (Canis familiaris [6])?
A: Its HR is -7%.

Q: And the HR (Canis familiaris [7])?
A: The HR was -2%.

Q: And the “LV FRP” value (Canis familiaris [8])?
A: The value was 4%.

Q: What about the Mean blood pressure (Canis familiaris [9]) of the same compound?
A: The Mean blood pressure was -3%.

Q: What about the Mean blood pressure (Canis familiaris [10]) of the same compound?
A: The Mean blood pressure was -14%.

Q: What about the FRP (Canis familiaris [11]) of the same compound?
A: The FRP was 38%.

Q: And the CT (Canis familiaris [12])?
A: Its CT is under 10%.

Q: And the FRP (Canis familiaris [13])?
A: The FRP was 11% and 5%.

Q: And the Vmax (Canis familiaris [14])?
A: The Vmax was under 10%.

Q: What about the Vmax (Canis familiaris [15]) of the same compound?
A: The Vmax was -11%.

Q: And the Vmax (Canis familiaris [16])?
A: Its Vmax is -50% and -49%.

Q: And the CT (Canis familiaris [17])?
A: The CT was under 10%.

Q: What about the CT (Canis familiaris [18]) of the same compound?
A: The CT was under 10%.

Q: And the “FRP at 10microM” value (Canis familiaris [19])?
A: Its value is -3%.

Q: What about the Vmax (Canis familiaris [20]) of the same compound?
A: The Vmax was -11%.

Q: And the APD95 (Canis familiaris [21])?
A: The APD95 was 52% and 46%.

Q: What about the APD95 (Canis familiaris [22]) of the same compound?
A: The APD95 was 52%.

Q: What about the APD95 (Canis familiaris [23]) of the same compound?
A: The APD95 was 52%.

Q: And the APD95 (Canis familiaris [24])?
A: Its APD95 is 49% and 18%.

Q: And the Vmax (Canis familiaris [25])?
A: Its Vmax is under 10%.

Q: And the APD95 (Canis familiaris [26])?
A: Its APD95 is 27% and 55%.
